The RNAGym collection of RNA variant scans (doi:10.1126/science.aae0568)
Fewer inactive variants are shown than the library holds.

B1: tRNA (parent)
chain: GUUCCGUUGGCGUAAUGGUAACGCGUCUCCCUCCUAAGGAGAAGACUGCGGGUUCGAGUCCCGUACGGAACG

Variants of: B1
Test: yeast fitness relative to wild type (ratio to wild type); higher = fitter; tRNA-Arg(CCU), competitive growth, 37 C, YPD
In short: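 Gene amplicons from the start population and from each of six end populations were read by 100-nucleotide paired-end sequencing. Those end populations came from pooled Saccharomyces cerevisiae strains carrying tRNA-Arg(CCU) gene variants at the native locus, competed in YPD at 37°C for 24 hours. Fitness relative to wild type was worked out from changes in genotype frequencies. Genotypes needed ≥ 100 starting reads, and estimates < 0.5 were set to 0.5.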

Point of comparison: GUUCCGUUGGCGUAAGGGUAACGCGUCUCCCUCCUAAGGAGAAGACUGCGGGUUCGAGUCCCAUACGGAACG, yeast fitness 0.937. Against it:
- GUUCCGUUGGCGUAAUAGUGACGCGUCUCCCUCUUAAGGAGAAGACUGCGGGUUGGAGUCCCGUACGGAACG — lower, ≤ 0.5
- GUUCCGUUGGCGUAAUAGUAGCGCGCCUCCCUCCUAAGGAGAAGACUGCGGGUUCGAGUCCUGUACGGAACG — lower, ≤ 0.5
- GUUCCGUUGGCGUAAUAGUAAGGCGUAUCCCUCCUAAGGAGAAGUCUGCGGGUUCCAGUCCCCUACCGAACG — lower, ≤ 0.5
- GUUCCGUUGGCGUAAUAGUGACGCCUCUCCCUCUUAAGGAGAAGAGUGCGGGUUCGAGUCCCAUCCGGAACG — lower, 0.561
- GUUCCGUUGGCGUAAUAGUAACGCGUCUCCCUCCUGAGGAGAAGACUGCGGGUUCGAGUCCCGUAUGGAACG — lower, 0.65
- GUUCCGUUGGCGUAAUAGUAACGCGUCUCCCUCCUAAGGAGAAGUCUGCGGAUUCGAGUCCCGUACGGAUCG — lower, 0.535
- GUUCCGUUGGCGUAAUAGUGACGCGUCUCCCUCCUCCGGAGAAGACUGCGGGGUCGAGUCCCGUACGGACCG — lower, ≤ 0.5
- GUUCCGUUGGCGUAAUAGUAACGCGUCUCCCUCCUAGGGAGAAGACUGCGGGUUCGAGUCCCGUACGGAACG — lower, 0.606
- GUUCCGUUGGCGUAAGGGUAACGCGUCUCCCCCCUAAGGAGAAGACUGCGGGUUCGAGUCCCGUACGGAACG — lower, 0.915
- GUUCCGUUGGCGUAAUAGUAAUGCGUCCCCCUCCUAAGGAGAAGACUGCGGGUGCGCGUCCUGUACGGAACG — lower, 0.535
- GUUCCGUUGGCGUAAUAGUAACGCGUCUCCCUCCUAAGGAGAAGACUGCGGGUUCGAGUCCCGUACGGCCCG — lower, 0.588
- GUUCCGUUGGCGUAAUAGUAACGCGUGUCCCUCCUAAGGAGAAGAGUGCGGGUUCGAGUCCCGUGCGGAACG — lower, ≤ 0.5
- GUUCCGUUGGCGUAAGGGUAACGCGACUCCCUCUUAAGGAGAAGACUGCAGGUUCGAGUCCCGUACGGAACG — lower, 0.552
- GUUCCGUUGGCGUAAUAGUCACGCAUCUCCCUCCUAAGGAGAAGACUGCGGGUUCGAGUCCCGUACGGAACG — lower, 0.506
- GUUCCGUUGGCGUAAGGGUAACGCGUCUCCCGCCUAAGGAGAAGAUUGUGGGUUCGAGUCCCGUACGGAACG — lower, ≤ 0.5
- GUUCCGUUGGCGUAAUAGUAACGCGUCUCCCUCCUAAGGUGAAGACUGCGGAUUCGAGUUCCCUACGGAACG — lower, ≤ 0.5
- GUUCCGUUGGCGUAAUAGUAACGCGUCUUCCUCCUAAGGAGAAGACUGCGGGUUCGAGUCCCGUACGGAACG — lower, 0.832
- GUUCCGUUGGCGUAAUAGUAACGCGUCUCCCUCCUAAGGAGGAGACUGCGGGUUCGAGUCCCGAACGGAACG — lower, 0.58
- GUUCCGUUGGCGUAAUAGUGACGCGUCUCCCUCCUAAGGAAAAGACUGCGGGUUCGAGUCCCGUACGGAACG — lower, 0.593
- GUUCCGUUGGCGUAAUAGUAACGCGUCUCCCUCCUAAGGAGAAGACUGCGGGUUCGUGUCCCGUACGGAACG — lower, 0.644
- GUUCCGUUGGCGUAAUAGUAACGCGUCUCCCUCCUACGGAGAAGACUGCGGGUUCGAGUCCCGUACGGCACG — lower, 0.648
- GUUCCGUUGGCGUAAUAGUAAUGCGUAUCGCUCCUAAGGAGAAGACUGAGGGUUCGAGUCCCGUACGGAACG — lower, ≤ 0.5
- GUUCCGUUGGCGUAAGGGUAACGCGUCUCCCUCCUAAGGAGAAGACUGCGGGUUCGAGUCCCGUACGAAACG — higher, 0.967
- GUUCCGUUGGCGUAAGGGUAACGCGUCUCCCUCCUAAGGAGAAGACUGCGCGUUCGAGUCCCGUCCGGAACG — lower, 0.635
- GUUCCGUUGGCGUAAUAGUAACGCGUCUCCCUCCUAUGGAGAAGACAGCGGGUUCGAGUCCCGUACGCAACG — lower, 0.645
- GUUCCGUUGGCGUAAUAGUAAAGCGUCUCCCUCCUGAGGAGAAGCUUGCGGGUUCGAGUCCCGUACGGAACG — lower, ≤ 0.5
- GUUCCGUUGGCGUAAUAGUGACGCGUCUCCCUCCUAAGGAGAAGACUGCGGGAUCGAGUCCCGUACGGAACG — lower, ≤ 0.5
- GUUCCGUUGGCGUAAUAGUAACGCGUCUGCCUCCUAAGGAGAAGACAGCGAGUUCGAGUCCCGUACGGAACG — lower, ≤ 0.5
- GUUCCGUUGGCGUAAUAGUAAUGCGUAUCGCUCCUAAGGAGAAGACUGCGGGUUCGAGUCCCGUAGGGAACG — lower, ≤ 0.5
- GUUCCGUUGGCGUAAGGGUAACGCGUCUCCCUCCUAAGGAGAAGACAGCGGGUACGUGUCCCGAACGGUACG — lower, 0.678
- GUUCCGUUGGCGUAAUAGUGACGCGUGUCCCUCCUCAGGAGAAGACAGCGGGUUCGAGUCCCGUACGAAACG — lower, ≤ 0.5
- GUUCCGUUGGCGUAAUAGUAACGCGUCUCCCUCCUACGGAGAAGACUGCGGAUUCAAGUCCCCUACGGAACG — lower, ≤ 0.5
- GUUCCGUUGGCGUAAUAGUAAGGCGUAUCCCUCCUGAGGAGAAGACUGCGGGUUCGAGUCCCGUACGGAACG — lower, ≤ 0.5
- GUUCCGUUGGCGUAAUAGUACCGCGUCUGCCUCCUAAGGAGAAGACUGCGGGUUCGAGUCCCGUACGGAUCG — lower, ≤ 0.5
- GUUCCGUUGGCGUAAUAGUAAUGCGUCUCCCUCCUAUGGAGAAGACAGCGGGUUCGAGUCCCGUACGCAACG — lower, ≤ 0.5
- GUUCCGUUGGCGUAAUAGUAACGCGUGUCCCUCCUAAGGAGAAGACUGCGGGUUCGAGUCUCGUACGGAACG — lower, ≤ 0.5
- GUUCCGUUGGCGUAAUAGUAACGCGUCUCCCUCCUAAGGAGCAGACUGCGGGUUCGAGUCCCGUACGGACCG — lower, 0.688
- GUUCCGUUGGCGUAAUAGUAACGCGUCUCCCUCCUAAGGAGAAGACUGCGGGUUCGAGUCCCGUUCGGAACG — lower, 0.805
- GUUCCGUUGGCGUAAGGGGAACGCGUCUGCCUCCUAAGGAGAAGACUGCCGGUUCGAGUCCCGUAUGGAACG — lower, ≤ 0.5
- GUUCCGUUGGCGUAAGGGUAACGCGUCUCCCUCCUAAGGAGAAGACUGCGGGUUCGAGUCCCGUACUGAACG — lower, 0.774
- GUUCCGUUGGCGUAAUAGUAACGGGUCUCCCUGCUAAGGAGAAGACUGCGGGUUCGAGUUCCGUACGGAACG — lower, ≤ 0.5
- GUUCCGUUGGCGUAAUAGUACCGCGUCUCCCUCCUAAGGAGAAGACUGCGGGUUCGAGUCCCGUACGGAACG — lower, 0.67
- GUUCCGUUGGCGUAAUAGUGACGCGUCUCACUCCUAAGGAGAAGACUGCGGGUUCGAGUCCCGUACGGAACG — lower, 0.628
- GUUCCGUUGGCGUAAUAGUGACGCGUCACCCUCCAAAGGAGAAGACUGCGGGUUCGAGUCCCGUACGGACCG — lower, ≤ 0.5
- GUUCCGUUGGCGUAAGGGUAACGCGUCUCCCUCCUAAGGAGAAGACUGCGGGUUCCAGUCCCGUACGGAACG — lower, ≤ 0.5
- GUUCCGUUGGCGUAAUAGUAAUGCGUCUCCCACUUAGGGUGAAGACUGCGGGUUCGAGUCCAAUACGGAACG — lower, 0.512
- GUUCCGUUGGCGUAAUAGUCACGUGUCUCCCUCCUAAGGAGAAGACUGCGGGUUCGAGUCCCGUACGGAACG — lower, 0.562
- GUUCCGUUGGCGUAAUAGUAAAGCGUCUCCAUACUAAGGAGAAGACUGAGGGUUCGAGUCCCGUACGGAACG — lower, 0.573
- GUUCCGUUGGCGUAAUAGUAACGCGUCUCCCUCCUACGGAGAAGACUGCGGGUUCGAAUCCCGUACGGAACG — lower, 0.551
- GUUCCGUUGGCGUAAUAGUAACGCGUCUGCCUCCUAAGGAGAAGACUGCGGGUUCGAGGCGUGUACGGAACG — lower, ≤ 0.5
- GUUCCGUUGGCGUAAUAGUCACGCAUCUCCCUCCUAAGGAGAAGACUGCGGGUUCGAGUCCCGUAAGCAACG — lower, ≤ 0.5
- GUUCCGUUGGCGUAAUAGUAAAGCAUCUCCCUCCUAAGGAGAAGACUGCGGGUUCGAGUCCCGUACGGAACG — lower, 0.501
- GUUCCGUUGGCGUAAUAGUAACGAGUCUCCCUCCUAAGGAGAAGACUGUGGGUUCGAGUCCCGUACGGAACG — lower, ≤ 0.5
- GUUCCGUUGGCGUAAUAGUAACGCGUCUCCCUCCUAAGGAGAAGUCUGCGGAUUCGAGUCCCGUACGGAACG — lower, ≤ 0.5
- GUUCCGUUGGCGUAAUAGUAAUGCGUCUCCCUCCUAAGGAGAAGGUUGCGGGUUCGAGUCCCGUACGGUACG — lower, 0.603
- GUUCCGUUGGCGUAAGGGUAACGCGUCUCCCUCCUAAGGAGAAGACUGCGGAUUCGAGUCCCGUACGGAACG — lower, 0.668
- GUUCCGUUGGCGUAAUAGUAAAGCGUCUCCCUCCCAAGGAGAAGCUUGCGGGUUCGAGUCCCGUACGGAACG — lower, 0.537
- GUUCCGUUGGCGUAAUAGUAAAGCGUCUCCCUCCUAAGGAGAAGCCUGCGGGUUCGAGUCCCGUACCGAACG — lower, ≤ 0.5
- GUUCCGUUGGCGUAAUAGUAAUGCGUCCCCCUCCUAAGGAGAAGACUGCGGGUUCGAGUCCCGUUCGGAACG — lower, ≤ 0.5
- GUUCCGUUGGCGUAAUAGUAACGCGUCUCCCUCCUAAGGAGAGGGCUGCGGGUUCGAGUCCGGUACGGAACG — lower, ≤ 0.5
- GUUCCGUUGGCGUAAUAGUAACGCGUCUCCCUCCUUAGGAGAAGAUUGCGGGUUCGAGUCCCGUACGGAACG — lower, ≤ 0.5
- GUUCCGUUGGCGUAAUAGUAACGUGUCUGCCUCCUAAGGAGAAGACUGCGGGUUCGAGUCCCGUACGGAACG — lower, 0.533
- GUUCCGUUGGCGUAAUAGUAACGCGUCUCCCUCCUAAGGAGAAGACUGCGGGUUCGAGUCCCGUACGGAUCG — lower, 0.864
- GUUCCGUUGGCGUAAUAGUAGCGCGCCUCCCUCCUAAGGAGAAGACUGCGGGUUCGAGUCCCGUAAGGAACG — lower, ≤ 0.5
- GUUCCGUUGGCGUAAUAGUAACGCGUCUCCCUCCUAAGGAGAAGGCUGCGGGUUCGAGUCCCGUACGGAACG — lower, 0.875
- GUUCCGUUGGCGUAAUAGUAAUGCGUCCCCCUCCUAAGGAGAAGACUGCGGGUGCGCGUCCCGUACGGAACG — lower, ≤ 0.5
- GUUCCGUUGGCGUAAGGGUAACGCGUCACCCUCCUAAGGAGUAGACUGCGGGUACGAGUCCCGUACGGAACG — lower, ≤ 0.5
- GUUCCGUUGGCGUAAUAGUAACGCGUCUCCCUCCUAAGGAGAAGGCUGCGGGUUCGAGUCCCGUUCGGAACG — lower, 0.559
- GUUCCGUUGGCGUAAUAGUAACGCGUCUCCCUCCUAAGGAGUAGACUGCGGGUUCGAGCCCCGUACGGAACG — lower, ≤ 0.5
- GUUCCGUUGGCGUAAUAGUAAUGCGUCUCCCUCCUAAGGAGAAGACUGCGGGUUCGAGACCCGUACGGAACG — lower, ≤ 0.5
- GUUCCGUUGGCGUAAUAGUCACGCGUCUCCCUCCUAAGGAGAACACUGCGGGUUCGAGUCCCGUACGGAACG — lower, 0.617
- GUUCCGUUGGCGUAAUAGUAGCGCGUCUCCCUCCUAAGGAGAAGACUGUGGGUUCGAGUACCAUACGGAACG — lower, 0.529
- GUUCCGUUGGCGUAAUAGUAACGCGUCUCCCUCCUAAGGCGAAGACUGCGGGUUCGAGUCCCGUACGGAACG — lower, 0.668
- GUUCCGUUGGCGUAAUAGUAACGCGUCUCCCUCCUAAGGAGGAGACUGCAGGUUCGAGUCCCGUACGGAACG — lower, ≤ 0.5
